For 71 molecules, cytotoxicity results are on record in ChEMBL document CHEMBL4513216, “Probing the Open Global Health Chemical Diversity Library for Multistage-Active Starting Points for Next-Generation Antimalarials” (ACS Infect Dis, 2020).

This series in a line: Toxicity liver stage against HepG2, at 10uM. Set-up: test concentration 10 uM, cell line HepG2-A16-CD81EGFP. To be noted: human, HepG2-A16-CD81EGFP cells; read-out: INHIBITION
In kind it is cell-based. Put shortly:
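Uninfected HepG2-A16-CD81EGFP cells, 3 × 10^3 per well, 1536-well, plated on prespotted compound at 10 μM final, parasite-free screening media added to match infected plates; puromycin 10 μM positive, DMSO 0.5% negative; run in parallel with 48 h PbLuc assay at 37 °C, 5% CO2; viability by CellTiter-Glo luminescence, normalized to controls.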
`CSc1ccc(CNC2CCCc3c2cnn3C)cc1` (stereo unspecified): the cytotoxicity at 10 µM was 0.684%. Take `Cc1cc(CN2CCN(CC(=O)NC3(C#N)CCCCC3)CC2)on1`: the cytotoxicity at 10 µM turned out to be 5.83%. In the case of `Clc1ccc(CN2CCCC(Cn3cncn3)C2)c2ncccc12` (stereo unspecified) it was -13.7%; in that of `Cc1ncncc1-c1ccnc(N(C)C)n1`, -8.3%. In the case of `O=C1CC(c2ccncc2)C2(CCN(C(=O)c3ccc[nH]3)CC2)N1` (stereo unspecified) it was 3.78%; in that of `Cn1cccc1C(=O)NCc1cn2c(n1)CN(Cc1cccnc1)CC2`, -113%. The value for `CCc1noc(CN(C)CCC(=O)Nc2ccc(C#N)c(Cl)c2)n1` was 22.5%. Regarding `O=C(CCn1cncn1)N1C[C@@H]2CC[C@H]1CN(Cc1cccnc1)C2`, the cytotoxicity at 10 µM is 7.39%.

Take `c1cncc(O[C@H]2COCCN(C3CCC3)C2)c1`: the cytotoxicity at 10 µM stood at 0.514%. Regarding `Cc1ccccc1CSc1nc(N)cc(N2CC[C@@H](O)C2)n1`, the cytotoxicity at 10 µM was determined as 0.28%.

In the case of `Cc1nc(C2CCCN2C(=O)CC2CCCC2)ncc1C(N)=O` (stereo unspecified), the cytotoxicity at 10 µM was -21.7%.

As to `NS(=O)(=O)NCc1cc(-c2ccc(C(F)(F)F)cc2)n[nH]1`, the cytotoxicity at 10 µM was -6.11%.

As to `CNC(=O)c1cc2c(nc1N(C)C)CCN(S(=O)(=O)CC(C)C)CC2`, the cytotoxicity at 10 µM is -3.85%.

In the case of `Fc1ccc(CN2CCOCC3(CCN(Cc4nccs4)C3)C2)cc1` (stereo unspecified), the cytotoxicity at 10 µM turned out to be 4.23%.

For the molecule `Cc1cccc(OCc2nnc(SCC3CCCN(C)C3)o2)c1` (stereo unspecified), the cytotoxicity at 10 µM is -2.8%. In the case of `O=C(C1CCCO1)N1CC[C@@H]2CN(Cc3ccccc3)S(=O)(=O)[C@@H]2CC1` (stereo partly specified) it was 12.9%; in that of `Cc1nc(N2CCOCC2)nc2c1COCC21CCN(CC2CC2)C1` (stereo unspecified), -116%. For `O=C1CCc2cc(C(=O)NCc3ccc(Cl)s3)ccc2N1`, the cytotoxicity at 10 µM was found to be 3.65%. With `c1csc(-c2nc(CN3CCCCC3Cn3cncn3)cs2)c1` (stereo unspecified), the cytotoxicity at 10 µM is -1.19%. In the case of `c1coc(CN2C[C@@H]3OCCN(CCN4CCCC4)[C@@H]3C2)c1` it was -1.52%. The value for `CNC(=O)C(C)CN(C)C(=O)Nc1cc(F)cc(Br)c1` (stereo unspecified) was 4.25%; that for `CC1CCN(c2nc3cn(-c4ccc5c(c4)OCO5)c(=O)c-3c[nH]2)CC1` was -14%; that for `CCN1C(=O)C2(CCOCC2)c2cc(NC(=O)c3cnoc3C)ccc21` was -2.54%. On to `O=C1CCC2(CCCN(C(=O)NCc3ccccc3)CC2)N1` (stereo unspecified), for which the cytotoxicity at 10 µM came to 5.23%. The value for `O=C(c1ccco1)N1CCO[C@@H]2CN(c3ccccc3)CC[C@@H]2C1` was -67.7%; that for `CNCCCNc1nc(C2CCCC2)nc2c1cnn2C` was 6.63%; that for `Cc1ccc(C(CNCc2cnn(C(C)C)c2)N2CCOCC2)s1` (stereo unspecified) was -21.3%. In the case of `CCn1c(CN2CCCC(Cn3cncn3)C2)nc2c(F)cccc21` (stereo unspecified) it was 6.49%; in that of `Cc1cc(CN(C)C(=O)CC(C)C)no1`, -3.57%. The value for `CC(NC(=O)CN1CCCC1=O)c1ccc(Cl)s1` (stereo unspecified) was -6.45%; that for `O=C(NCc1ccccn1)[C@]12COC[C@H]1CN(Cc1ccsc1)C2` was 4.91%; that for `CSc1nc2ncc3c(=O)n(C)ccc3n2n1` was -11.6%.

In the case of `CC(NCC1(N(C)C)CCOCC1)c1ccc(Cl)cc1` (stereo unspecified), the cytotoxicity at 10 µM was -3.19%. The value for `CNC(=O)[C@@H]1CC[C@@H]2[C@@H](CCN2Cc2ccccc2F)O1` was 8.1%; that for `COCCN1CCCc2sc(C(=O)N3CCCN(C)CC3)nc21` was 0.534%; that for `c1cc(CN2CCc3nc(N4CCOCC4)nc(NC4CC4)c3C2)co1` was 12%. The value for `Cc1cc(C)c2nc(CN3CCC(N4CCOCC4)CC3)cc(O)c2c1` was -0.173%; that for `NC(=O)CC1CCN(S(=O)(=O)c2cnn(-c3ccccc3)c2)CC1` was 12%. In the case of `CCc1cnc(N2CC[C@H]3[C@@H]2CCC(=O)N3c2ccccc2)nc1` it was -6.18%; in that of `COc1cccc(CN(C)C(=O)CCC(=O)c2ccc(Cl)cc2)c1OC`, -1.1%.

Consider `Cc1ccc(N2CC3(COCCN(Cc4ccccn4)C3)OCC2=O)s1` (stereo unspecified), for which the cytotoxicity at 10 µM is -3.49%. In the case of `Cc1ccc(C(=O)Nc2ccc3c(c2)N(C)CCN(C)C3)c(=O)[nH]1` it was -2.17%.

`Cc1cn(CCn2ccnc2-c2sccc2C)nn1`: the cytotoxicity at 10 µM turned out to be 15.9%. In the case of `CC(C)c1nnc2n1CCN(C(=O)CN(C)Cc1ccccc1)C2` it was -5.17%; in that of `Cc1cc(CN(C)CC2CCCCC2)no1`, 13.2%; in that of `CCN(C(=O)Nc1nccs1)C(C)c1cccc(O)c1` (stereo unspecified), -2.11%. In the case of `CC(C)N1CCN(CCn2cnc3c(F)cccc3c2=O)CC1` it was 1.64%; in that of `N#Cc1ccccc1CNC(C(=O)N1CCOCC1)c1ccccc1` (stereo unspecified), 11%; in that of `O=C(CCN1CCCCO1)NCc1cn2c(n1)SCC2`, 6.49%.

For the molecule `CCOCC1CN(C(=O)Cc2cccs2)Cc2ccnn2C1` (stereo unspecified), the cytotoxicity at 10 µM is -78.7%. In the case of `CC(C)CN1CC(c2nc(-c3ccsc3)c[nH]2)CC1=O` (stereo unspecified) it was 6.65%; in that of `c1ccc(-n2cc(CNC3CCc4ncnn4C3)nn2)cc1` (stereo unspecified), -4.01%. The value for `CC(CS(C)(=O)=O)NCc1cc(Cl)ccc1F` (stereo unspecified) was -46.6%; that for `O=C(NCC(=O)N1CCCC1Cc1cccc(F)c1)c1ccccn1` (stereo unspecified) was -8.51%; that for `CC(O)CN1CCN(C(=O)CCOC(C)C)CC1` (stereo unspecified) was -3.86%.

Take `CN1CCCN(C(=O)c2cc3c(s2)CCN3C(=O)c2ccccc2)CC1`: the cytotoxicity at 10 µM was found to be 1.05%.

Regarding `CN1C(=O)CC(C(=O)O)C12CCN(c1ccc3ccccc3n1)CC2` (stereo unspecified), the cytotoxicity at 10 µM amounted to 1.21%. Consider `Cc1ccc(-c2noc(C(O)CC(C)C)n2)nn1` (stereo unspecified), for which the cytotoxicity at 10 µM is -7.72%. The value for `CCCn1c(C)c(CC(=O)N(C)CC(=O)OC)c2c1CC(C)(C)CC2=O` was -0.839%. In the case of `O=C(NCCn1cccc1)C1CCC(=O)N(C2CCCC2)C1` (stereo unspecified) it was 0.622%; in that of `CC(C)NC(=O)N1CCC2(CC(=O)N(c3ccsc3)C2)C1` (stereo unspecified), -7.99%. In the case of `O=C(NCCNc1ncccn1)c1cnc(-c2ccccc2)nc1` it was 12.1%; in that of `Cc1ncc(CNC(=O)CCc2ccccc2F)c(C2CCCN2C)n1` (stereo unspecified), -7.55%; in that of `COc1ccc(S(=O)(=O)NCC(O)c2sccc2C)cc1Cl` (stereo unspecified), 1.17%. Take `C[C@@H]1CN(C2(C(=O)N3CCCCCC3)Cc3ccccc3C2)C[C@H](C)O1`: the cytotoxicity at 10 µM is -2.04%. In the case of `CCOC1Sc2nnc(C)n2N=C1c1ccc(F)cc1` (stereo unspecified), the cytotoxicity at 10 µM turned out to be 4.48%. In the case of `CC(=O)NCCNC(=O)NCc1ccc(-n2ccc(C(F)(F)F)n2)cc1` it was -6%; in that of `CC1(C)Cc2ccc(C(=O)NC3CCOCC3)c(O)c2O1`, -7.92%; in that of `Cc1cnccc1N1CCCN(C(=O)CCn2ccnc2C)CC1`, -6.32%. The value for `CCc1ccc(CN(CC)Cc2ccc(S(=O)(=O)NC)cc2)cc1` was -8.55%; that for `CC(=O)N1CCN([C@@H]2CCC[C@@H](NC(=O)c3cccnc3)[C@H]2O)CC1` was -0.00173%.
